Published values from different studies.
Each line is one published result; the experiments were not run side by side.
Target: Rho-associated protein kinase 2 (ROCK2, Homo sapiens, UniProt O75116)

SMILES	assay	conditions	endpoint	value
NS(=O)(=O)c1cc(NC(=O)C2(c3ccccc3Cl)CC2)ccc1Oc1cccc(Cl)c1	cell-free assay, competition with immobilised ligand	1 µM	remaining binding	100%
CC(C)(C)c1nc(-c2cccc(NS(=O)(=O)c3c(F)cccc3F)c2F)c(-c2ccnc(N)n2)s1	enzyme activity, inhibitor, radiometric	1 µM	remaining activity	103%
Nc1ncnc2occ(-c3ccc(NC(=O)Nc4cc(C(F)(F)F)ccc4F)cc3)c12	cell-free assay, inhibitor	20 µM	remaining signal	0%
Cn1cncc1C1=CN(c2ncnc3[nH]cnc23)CCS1	enzyme activity, inhibitor, radiometric	50 nM	inhibition	19.6%
CN(C(=O)c1ccccc1)c1cc(N(C)c2ccc3c(c2)CCc2ccc(C(=O)NCCN4CCOCC4)cc2C3=O)ccc1F	cell-free assay, competition with immobilised ligand	1 µM	remaining binding	100%
Cc1ccc(-n2nc(C(C)(C)C)cc2NC(=O)Nc2ccc(OCCN3CCOCC3)c3ccccc23)cc1	enzyme activity, inhibitor	10 µM	inhibition	-3%
O=C1Nc2ccc(Cl)cc2C1=Cc1cc(Cl)c(O)c(Cl)c1	cell-free assay	0.5 µM	remaining signal	90.6%
CNC(=O)c1cc(Oc2ccc(NC(=O)Nc3ccc(Cl)c(C(F)(F)F)c3)cc2)ccn1	enzyme activity, inhibitor	0.3 µM	inhibition	-11%
O=C(Nc1cnn(-c2csc(C(=O)NC3COC3)c2)c1)Nc1c(F)cccc1Cl	enzyme activity, inhibitor	5 µM	remaining activity	107%
Cn1cnc(Br)c1C1=CN(c2ncnc3[nH]cnc23)CCS1	enzyme activity, inhibitor, radiometric	2 µM	inhibition	77.6%
C[C@@H](N)[C@H]1CC[C@H](C(=O)Nc2ccncc2)CC1	cell-free assay	0.5 µM	remaining signal	26.3%
CC(C)(O)[C@H]1CC[C@H](Nc2ccc3ncc(-c4cccc(C(F)(F)F)c4)n3n2)CC1	enzyme activity, inhibitor	1 µM	remaining activity	92.8%
Cc1cnc(NC2CCOCC2)nc1-n1cnc(C(=O)NC(CN)c2cc(F)cc(Cl)c2)c1 (centres unmarked)	enzyme activity, inhibitor, radiometric	1 µM	remaining activity	25%
c1ccc2c(-c3ccncc3)c[nH]c2c1	cell-free assay	0.5 µM	remaining signal	71.9%
COc1cc2ncnc(Nc3ccc(Oc4ccccc4)c(C)c3C)c2cc1OC	enzyme activity, inhibitor	1 µM	inhibition	8%
COc1cccc(CNC(=O)c2nc3scc(COCc4ccc(C(=O)O)cc4)c3c(=O)[nH]2)c1	cell-free assay, competition with immobilised ligand	1 µM	remaining binding	69.1%
Cn1c(=O)n(-c2ccc(C(C)(C)C#N)cc2)c2c3cc(-c4cnc5ccccc5c4)ccc3ncc21	enzyme activity, inhibitor	10 µM	remaining activity	84%
CNCc1ccc(-c2cc(-c3nc(-c4ccc(S(=O)(=O)C(C)C)cc4)cnc3N)on2)cc1	enzyme activity, inhibitor	0.4 µM	inhibition	0%

SMILES	assay	conditions	endpoint	value
CC(=O)N1CCC(c2ccc(C(=O)NC3=NCCN3)cc2C(F)(F)F)CC1	cell-free assay, competition with immobilised ligand	1 µM	remaining binding	73%
O=S(=O)(NCCNC/C=C/c1ccc(Br)cc1)c1cccc2cnccc12	cell-free assay	0.5 µM	remaining signal	15.4%
Nc1nc(NC2CCCCC2)sc1C(=O)c1ccccc1	enzyme activity, inhibitor	10 µM	remaining activity	97%
FC(F)(F)c1ccc2c(c1)nc(-c1cccnc1)n2C1CC1	cell-free assay, competition with immobilised ligand	1 µM	remaining binding	100%
CN1CC(Oc2cnc(C#N)cc2-c2ccn3nc(NC(=O)C4CC4)cc3c2)C1	enzyme activity, inhibitor	1 µM	inhibition	5%
CS(=O)(=O)Nc1cccc(-c2csc(NC(=O)CSc3nc4nccnc4c(=O)n3CCc3ccccc3)n2)c1	enzyme activity, inhibitor	10 µM	inhibition	5%
Cc1ccc(Nc2nccc(N(C)c3ccc4c(C)n(C)nc4c3)n2)cc1S(N)(=O)=O	enzyme activity, inhibitor	0.3 µM	inhibition	-15%
CC(C)c1ccc(NC(=O)c2cccs2)c(-c2nc3ccccc3[nH]c2=O)c1	enzyme activity, inhibitor	1 µM	activity vs control	119%
CC/C(=N\NC(=O)C(C)Nc1ccccc1)c1ccc(O)c(C)c1O (centres unmarked)	enzyme activity, inhibitor	0.1 µM	inhibition	25.7%
COc1ccc2c(c1)O[C@H](c1ccc(OC)c(OC)c1)C[C@@H]2NC(=O)C1(c2ccc3c(c2)OC(F)(F)O3)CC1	cell-free assay, competition with immobilised ligand	1 µM	remaining binding	88%
Fc1cccc(-n2cnc3c(NCc4nc5c(F)c(F)ccc5[nH]4)nc(N4CCOCC4)nc32)c1	binding, competition with immobilised ligand	10 µM	binding vs control	54%
CNc1cccc2cc(C(=O)Nc3ccc(C(=O)O)cc3)c(=O)[nH]c12	enzyme activity, inhibitor	10 µM	inhibition	7.9%
CC(=O)C1=C(C)N(c2cccc(C(F)(F)F)c2)C(=O)N[C@@H]1c1ccc(C#N)nc1	cell-free assay, competition with immobilised ligand	1 µM	remaining binding	86.1%
CCCOc1ccc(OC)c(F)c1C(=O)c1ccc(C(=O)N[C@@H]2CNC[C@H]2NC(=O)c2ccc3[nH]ncc3c2)cc1	enzyme activity, inhibitor	0.5 µM	remaining activity	6%
COc1cc(Nc2cnc(C#N)c(O[C@H](C)CN(C)C)n2)ncc1-c1cnn(C)c1	enzyme activity, inhibitor, radiometric	1 µM	remaining activity	92%
Cc1c(NC(=O)c2cc(C(N)=O)nc3cc(F)ccc23)c(C(F)(F)F)nn1Cc1ccc(C(C)(C)C)cc1	cell-free assay, competition with immobilised ligand	1 µM	remaining binding	100%
CN(c1ncccc1CNc1nc(Nc2ccc3c(c2)CC(=O)N3)ncc1C(F)(F)F)S(C)(=O)=O	enzyme activity, inhibitor	1 µM	inhibition	11.3%
